According to ChEMBL document CHEMBL1147377, “Knerachelins A and B, antibacterial phenylacylphenols from Knema furfuracea” (1993):
In brackets after ≈: the same amount, converted by molar mass. Activity calls are given as the source filed them. No cut-off for these calls is given here.

Assays:
[1] = system: Pseudomonas aeruginosa; assay: Antibacterial activity against Pseudomonas aeruginosa IPA 237 after 24 hrs by agar dilution method; format: functional
Procedure, shortened: (§1)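 MIC by microplate titration in agar medium (agar dilution). Compounds dissolved in DMSO. Incubation at 37° for 24 h (the 24 h/37° conditions are stated for the bioguiding agar diffusion test against S. aureus 209 P).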

[2] = system: Klebsiella aerogenes; assay: Antibacterial activity against Enterobacter aerogenes HM12 after 24 hrs by agar dilution method; format: functional; procedure, shortened: as §1
[3] = system: Serratia marcescens; assay: Antibacterial activity against Serratia marcescens Guilpin 759 after 24 hrs by agar dilution method; format: functional; procedure, shortened: as §1
[4] = system: Enterococcus faecalis; assay: Antibacterial activity against Enterococcus faecalis ATCC 29212 after 24 hrs by agar dilution method; format: functional; conditions: ATCC 29212, 24 h; procedure, shortened: as §1
[5] = system: Staphylococcus aureus; assay: Antibacterial activity against Staphylococcus aureus IP 8203 after 24 hrs by agar dilution method; format: functional; procedure, shortened: as §1
[6] = system: Staphylococcus aureus; assay: Antibacterial activity against Staphylococcus aureus ATCC 25923 after 24 hrs by agar dilution method; format: functional; conditions: ATCC 25923, 24 h; procedure, shortened: as §1
[7] = system: Salmonella typhimurium; assay: Antibacterial activity against Salmonella Typhimurium IPL after 24 hrs by agar dilution method; format: functional, Salmonella enterica subsp. enterica serovar Typhimurium; conditions: Salmonella enterica; procedure, shortened: as §1
[8] = system: Escherichia coli; assay: Antibacterial activity against Escherichia coli V 2019 after 24 hrs by agar dilution method; format: functional; procedure, shortened: as §1
[9] = system: Staphylococcus aureus; assay: Antibacterial activity against Staphylococcus aureus 209P ATCC 6538 after 24 hrs by agar dilution method; format: functional; procedure, shortened: as §1
[10] = system: Staphylococcus aureus; assay: Antibacterial activity against Staphylococcus aureus V. de G. 26109 after 24 hrs by agar dilution method; format: functional; procedure, shortened: as §1
[11] = system: Streptococcus; assay: Antibacterial activity against Streptococcus A Dig 7 after 24 hrs by agar dilution method; format: functional; procedure, shortened: as §1
[12] = system: Staphylococcus aureus; assay: Antibacterial activity against Staphylococcus aureus Duc after 24 hrs by agar dilution method; format: functional; procedure, shortened: as §1
[13] = system: Streptococcus pneumoniae; assay: Antibacterial activity against Streptococcus pneumoniae 6254.013 after 24 hrs by agar dilution method; format: functional; procedure, shortened: as §1
[14] = system: Klebsiella pneumoniae; assay: Antibacterial activity against Klebsiella pneumoniae IP 7824 caroli after 24 hrs by agar dilution method; format: functional; procedure, shortened: as §1
[15] = system: Enterococcus faecium; assay: Antibacterial activity against Enterococcus faecium ATCC 19581 after 24 hrs by agar dilution method; format: functional; conditions: ATCC 19581, 24 h; procedure, shortened: as §1
[16] = system: Staphylococcus aureus; assay: Antibacterial activity against Staphylococcus aureus Duchaussoy after 24 hrs by agar dilution method; format: functional; procedure, shortened: as §1
[17] = system: Nucleic Acid; assay: Induction of phiX174 replicative form 1 template DNA cleavage at 24 ug after 1 hr by propidium iodide staining; format: nucleic-acid assay
Procedure, shortened: (§2)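 Reaction at pH 7.5, 15 µl final, with 50 mM sodium cacodylate, 100 ng ΦX174 RF I DNA and CuSO4 120 µM plus sample (24 or 48 µg). Incubated 1 h at 25°, stopped with EDTA. Run on 0.8% agarose at 80 V for 1.5 h in Tris-borate pH 8.0. Stained with propidium iodide 0.5 µg/ml; form II DNA scored.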

[18] = system: Streptococcus pneumoniae; assay: Antibacterial activity against Streptococcus pneumoniae 4314-03 after 24 hrs by agar dilution method; format: functional; procedure, shortened: as §1
[19] = system: Escherichia coli; assay: Antibacterial activity against Escherichia coli NIHJ-JC2 after 24 hrs by agar dilution method; format: functional; procedure, shortened: as §1
[20] = system: Streptococcus pneumoniae; assay: Antibacterial activity against Streptococcus pneumoniae 6176-23F after 24 hrs by agar dilution method; format: functional; procedure, shortened: as §1
[21] = system: Nucleic Acid; assay: Induction of phiX174 replicative form 1 template DNA cleavage at 48 ug after 1 hr by propidium iodide staining; format: nucleic-acid assay; procedure, shortened: as §2

Row | MIC [1] [µg/mL] | MIC [2] [µg/mL] | MIC [3] [µg/mL] | MIC [4] [µg/mL] | MIC [5] [µg/mL] | MIC [6] [µg/mL] | MIC [7] [µg/mL] | MIC [8] [µg/mL] | MIC [9] [µg/mL] | MIC [10] [µg/mL] | MIC [11] [µg/mL] | MIC [12] [µg/mL] | MIC [13] [µg/mL] | MIC [14] [µg/mL] | MIC [15] [µg/mL] | MIC [16] [µg/mL] | MIC [18] [µg/mL] | MIC [19] [µg/mL] | MIC [20] [µg/mL] | Structure (SMILES) | further results
1 | > 128 | > 128 | > 128 | 16 (≈ 59.2 µM) | 4 (≈ 14.8 µM) | 4 (≈ 14.8 µM) | > 128 | > 128 | 4 (≈ 14.8 µM) | 4 (≈ 14.8 µM) | 4 (≈ 14.8 µM) | 4 (≈ 14.8 µM) | 8 (≈ 29.6 µM) | > 128 | 16 (≈ 59.2 µM) | 4 (≈ 14.8 µM) | 8 (≈ 29.6 µM) | > 128 | 8 (≈ 29.6 µM) | O=C(CCCCc1ccccc1)c1c(O)cccc1O [KNERACHELIN B] | Activity [17]: inactive
2 | > 128 | > 128 | > 128 | 32 (≈ 107 µM) | 8 (≈ 26.6 µM) | 8 (≈ 26.6 µM) | > 128 | > 128 | 8 (≈ 26.6 µM) | 8 (≈ 26.6 µM) | 8 (≈ 26.6 µM) | 8 (≈ 26.6 µM) | 8 (≈ 26.6 µM) | > 128 | 32 (≈ 107 µM) | 8 (≈ 26.6 µM) | 8 (≈ 26.6 µM) | > 128 | 8 (≈ 26.6 µM) | COc1cc(O)c(C(=O)CCCCc2ccccc2)c(O)c1 [KNERACHELIN A] | Activity [21]: inactive
